Laboratory results published in article PMC4181337 (Metallomics : integrated biometal science, 2013).
Values joined by “and” are separate entries in the source; they are usually repeats but may differ in a detail not shown here. Equal values may be shown once.

Columns and labels:
[1] = Beagle dog, intravenous, radiolabeled; cited from earlier work
human red blood cells = details: inhibitor of the general anion transporter; cited from earlier work
[2] = Whole blood total V pharmacokinetics; type: in vivo, human
Outline: (§1)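 Diabetic patients were dosed with oral VOSO4 for forty days, followed by a sixteen-day washout, with periodic blood sampling. Total V was measured by GFAAS against a same-day standard curve; serum was run directly and whole blood after extra preparation. Decline was fitted to a one-compartment first-order model using the last dosing day plus three later points, giving k and half time. Accumulation was fitted using the washout k. AUC in (ng/mL)days was calculated for the exposure and decline phases.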

[3] = 24 hour urinary V clearance at steady state; type: in vivo, human
Outline: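 Type 2 diabetic patients took VOSO4 orally as tablets with meals, 3 per day, for six weeks. 24 hour urine was collected at steady state, with one to three collections per patient. Urine was analysed directly for total V by Zeeman-corrected GFAAS against a standard curve run the same day. Steady-state urinary V output was taken as the minimum amount absorbed.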

[4] = test system: patients with type 2 diabetes; details: two higher dose groups (50, 100 mg V), six weeks; cited from earlier work
[5] = test system: patients with type 2 diabetes; assay: Adverse symptoms reported during the clinical study; type: in vivo, human; details: doses of V used in this clinical study; not severe enough to drop subjects
[6] = test system: patients with type 2 diabetes; type: in vivo, human
Outline: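 Patients took placebo, then oral VOSO4 tablets with meals (3/day) for six weeks. They self-monitored blood glucose before meals and at bedtime daily, reported as weekly averages. Two-step euglycemic-hyperinsulinemic clamps were run before and after treatment: overnight low-dose insulin to normalise glucose, then primed-continuous insulin at 0.5 and then 1.0 mU/kg/min, 2 h each. Glucose was checked every 5 min with variable glucose infusion. M was normalised to body mass.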

[7] = Serum total V pharmacokinetics; type: in vivo, human
Outline: as §1

[8] = 50 mg V/day oral as VOSO4, 6 weeks, group mean ± SD
[9] = 50 mg V/day oral as VOSO4, 6 weeks, individual patient
[10] = 50 mg V/day oral as VOSO4, exposure and decline phases, individual patient
[11] = 50 mg V/day oral as VOSO4, group mean ± SD
[12] = 100 mg V/day oral as VOSO4, 6 weeks, group mean ± SD
[13] = 100 mg V/day oral as VOSO4, 6 weeks, individual patient
[14] = 100 mg V/day oral as VOSO4, exposure and decline phases, individual patient
[15] = 100 mg V/day oral as VOSO4, group mean ± SD
[16] = 25 mg V/day oral as VOSO4, group mean
[17] = patients taking 100 mg V per day
[18] = of the 8 patients receiving 100 mg V/day
[19] = 25 mg V/day oral as VOSO4, 6 weeks, group mean

SMILES: O=S(=O)([O-])[O-].[O]=[V+2] [vanadyl]
- half time of single exponential decline (majority of the dose) [1]: 24 h

SMILES: CC(=O)/C=C(/C)[O-].CC(=O)/C=C(/C)[O-].[O]=[V+2] [VO(acac)2]
- uptake by human red blood cells in the presence of DIDS (human red blood cells): no change

SMILES: O=S(=O)([O-])[O-].[O]=[V+2] [vanadyl sulfate]
- Pk Blood V [2, 8]: 85 ± 54 ng/mL
- SS Blood V [2, 8]: 65 ± 39 ng/mL
- Pk Blood V [2, 9]: 163 ng/mL and 26 ng/mL and 109 ng/mL and 50 ng/mL and 75 ng/mL
- Bld V t1/2 ([2]; 50 mg V/day oral as VOSO4, decline phase, individual patient): 240 h and 69.6 h and 106 h and 93.6 h and 161 h
- AUC Blood V [2, 10]: 3762 (ng/mL)days and 701 (ng/mL)days and 3474 (ng/mL)days and 2025 (ng/mL)days and 1788 (ng/mL)days
- AUC Blood V [2, 11]: 2351 ± 1264 (ng/mL)days
- Bld V t1/2 [2, 11]: 134 ± 67.2 h
- Pk Blood V [2, 12]: 201 ± 200 ng/mL
- SS Blood V [2, 12]: 205 ± 164 ng/mL
- Pk Blood V [2, 13]: 136 ng/mL and 132 ng/mL and 264 ng/mL and 654 ng/mL and 95 ng/mL and 225 ng/mL
- Bld V t1/2 ([2]; 100 mg V/day oral as VOSO4, decline phase, individual patient): 96 h and 103 h and 173 h and 146 h and 50.4 h and 72 h and 209 h
- AUC Blood V [2, 14]: 5648 (ng/mL)days and 5863 (ng/mL)days and 10552 (ng/mL)days and 20245 (ng/mL)days and 3741 (ng/mL)days and 6998 (ng/mL)days and 2341 (ng/mL)days
- AUC Blood V [2, 15]: 7912 ± 6023 (ng/mL)days
- Bld V t1/2 [2, 15]: 122 ± 57.6 h
- Mean Urine [V] at Steady State [3, 16]: 54 ng/mL
- Mean Urine [V] at Steady State ([3]; 25 mg V/day oral as VOSO4, individual patient): 60 ng/mL and 47 ng/mL
- 24 hour urinary V output at steady state ([3]; 50 mg V group, oral vanadyl sulfate): 0.18 ± 0.24 mg
- Mean Urine [V] at Steady State [3, 11]: 59 ± 80 ng/mL
- Mean Urine [V] at Steady State ([3]; 50 mg V/day oral as VOSO4, individual patient): 215 ng/mL and 29 ng/mL and 165 ng/mL and 18 ng/mL and 22 ng/mL
- 24 hour urinary V output at steady state ([3]; 100 mg V group, oral vanadyl sulfate): 0.97 ± 0.84 mg
- Mean Urine [V] at Steady State [3, 15]: 654 ± 705 ng/mL
- Mean Urine [V] at Steady State ([3]; 100 mg V/day oral as VOSO4, individual patient): 412 ng/mL and 468 ng/mL and 457 ng/mL and 2199 ng/mL and 207 ng/mL and 703 ng/mL and 135 ng/mL
- absorbed fraction of the administered V ([3]; 16 type 2 diabetic patients, oral vanadyl sulfate): about 1%
- absorption of the administered dose ([3]; 50 and 100 mg V groups, estimated from steady state urinary output): ≤ 1%
- V excreted [3, 17]: approximately 1 mg V per day
- absorption of V entering the GI tract [3, 17]: 1%
- absorption of V, of the daily dose ([3]; three doses of V used (25, 50, 100 mg/day)): less than 1%
- patients with improved fasting blood glucose [4]: approximately 50%
- adverse symptoms [5]: symptoms of gastrointestinal distress
- patients with improved responses for all three variables ([6]; of the 5 patients receiving 50 mg V/day): 2
- patients who responded well for all three variables [6, 18]: three
- patients who responded well for two variables [6, 18]: four
- Pk Serum V [7, 19]: 18.9 ng/mL
- SS Serum V [7, 19]: 15.4 ng/mL
- Pk Serum V ([7]; 25 mg V/day oral as VOSO4, 6 weeks, individual patient): 16.7 ng/mL and 21.1 ng/mL
- Ser V t1/2 [7, 16]: 64.8 h
- Pk Serum V [7, 8]: 81.7 ± 40 ng/mL and 81.7 ± 40.5 ng/mL
- SS Serum V [7, 8]: 63.1 ± 37.8 ng/mL
- Pk Serum V [7, 9]: 125 ng/mL and 87.0 ng/mL and 114 ng/mL and 30.2 ng/mL and 51.7 ng/mL
- AUC Serum V [7, 10]: 3538 (ng/mL)days and 1747 (ng/mL)days and 3894 (ng/mL)days and 946 (ng/mL)days and 617 (ng/mL)days
- AUC Serum V [7, 11]: 2149 ± 1494 (ng/mL)days
- Ser V t1/2 [7, 11]: 113 ± 38.4 h
- ratio of serum AUC to whole blood AUC, mean value ([7]; 50 mg dose group): 1.07±0.86 (ng/mL)days
- Pk Serum V [7, 12]: 319 ± 268 ng/mL
- SS Serum V [7, 12]: 314 ± 178 ng/mL
- Pk Serum V [7, 13]: 252 ng/mL and 227 ng/mL and 423 ng/mL and 906 ng/mL and 213 ng/mL and 368 ng/mL and 144 ng/mL
- AUC Serum V [7, 14]: 8695 (ng/mL)days and 8328 (ng/mL)days and 15779 (ng/mL)days and 26713 (ng/mL)days and 8041 (ng/mL)days and 11412 (ng/mL)days and 4781 (ng/mL)days
- AUC Serum V [7, 15]: 11965 ± 7340 (ng/mL)days
- Ser V t1/2 [7, 15]: 110 ± 60 h
- ratio of serum AUC to whole blood AUC, mean value ([7]; 100 mg dose group): 1.65±0.32 (ng/mL)days
- fold increase in steady state serum V concentration ([7]; 25 to 50 mg dose groups): 4 fold
- fold increase in steady state serum V concentration ([7]; 50 to 100 mg dose groups): 5 fold

SMILES: [O]=[V]([O-])([O-])[O-] [vanadate]
- uptake by human red blood cells in the presence of DIDS (human red blood cells): blocked
- half time of single exponential decline (majority of the dose) [1]: 24 h
